Assay results pooled from the literature.
Target: Serine/threonine-protein kinase Nek9 (NEK9, Homo sapiens, UniProt Q8TD19)
One construct used (Q8TD19 1-979): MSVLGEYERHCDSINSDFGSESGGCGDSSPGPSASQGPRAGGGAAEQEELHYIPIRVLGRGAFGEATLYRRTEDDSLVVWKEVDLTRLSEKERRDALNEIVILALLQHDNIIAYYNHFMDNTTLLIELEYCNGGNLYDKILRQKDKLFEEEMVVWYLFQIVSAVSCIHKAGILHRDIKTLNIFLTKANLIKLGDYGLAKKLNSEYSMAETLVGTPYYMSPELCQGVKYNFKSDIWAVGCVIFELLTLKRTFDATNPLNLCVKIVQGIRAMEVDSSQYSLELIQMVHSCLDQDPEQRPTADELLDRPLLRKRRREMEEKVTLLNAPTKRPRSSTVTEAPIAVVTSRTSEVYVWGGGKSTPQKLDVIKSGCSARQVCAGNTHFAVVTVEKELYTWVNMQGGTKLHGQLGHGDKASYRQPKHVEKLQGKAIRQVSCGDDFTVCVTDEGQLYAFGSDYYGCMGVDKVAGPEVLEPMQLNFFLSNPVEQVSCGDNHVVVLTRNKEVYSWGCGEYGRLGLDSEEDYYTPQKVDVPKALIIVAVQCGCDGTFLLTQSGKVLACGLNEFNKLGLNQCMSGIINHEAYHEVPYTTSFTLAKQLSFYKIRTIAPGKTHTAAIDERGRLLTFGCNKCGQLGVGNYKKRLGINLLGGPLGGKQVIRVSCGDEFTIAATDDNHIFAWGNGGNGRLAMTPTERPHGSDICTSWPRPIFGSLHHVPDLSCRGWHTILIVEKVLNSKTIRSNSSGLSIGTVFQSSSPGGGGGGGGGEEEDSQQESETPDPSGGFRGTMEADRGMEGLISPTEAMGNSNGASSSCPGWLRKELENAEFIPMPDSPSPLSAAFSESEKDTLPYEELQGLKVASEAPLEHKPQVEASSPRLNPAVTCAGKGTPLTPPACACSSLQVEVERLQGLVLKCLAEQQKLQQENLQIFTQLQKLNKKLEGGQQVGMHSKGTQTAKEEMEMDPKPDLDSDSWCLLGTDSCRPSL

Compound | effect on | mode | technique | tested at | endpoint | result
N[C@H]1CCN(c2nccc(-c3cnn4ncccc34)n2)C1 | binding |  |  | 1 µM | remaining binding | 100%
O=C(Nc1cnn(-c2csc(C(=O)NC3COC3)c2)c1)Nc1c(F)cccc1Cl | enzyme activity | inhibitor |  | 5 µM | remaining activity | 88.4%
Cc1ccc(C(=O)Nc2ccc(CN3CCN(C)CC3)c(C(F)(F)F)c2)cc1C#Cc1cnc2cccnn12 | enzyme activity | inhibitor |  | 23.5 nM | remaining activity | 100%
CS(=O)(=O)c1cc(C2(NC(=O)c3cncc4c3cnn4-c3ccc(F)cc3)CC2)ccn1 | cell-free assay |  | competition with immobilised ligand | 1 µM | remaining binding | 100%
CCOc1cc(-c2nncn2C)ccc1Nc1ncc2cc(C)nc(NCC(C)(C)C)c2n1 | enzyme activity | inhibitor | FRET | 1 µM | inhibition | < 15%
Oc1cccc(-c2nc(N3CCOCC3)c3oc4ncccc4c3n2)c1 | cell-free assay |  |  | 0.5 µM | remaining signal | 99.3%
CC/C(=N\NC(=O)NCc1cccc(O)c1)c1ccc(O)c(C)c1O | enzyme activity | inhibitor |  | 0.1 µM | inhibition | -2.8%
COc1cc2ncnc(Nc3ccc(Oc4ccccc4)c(C)c3C)c2cc1OC | enzyme activity | inhibitor |  | 1 µM | inhibition | 5%
O=C1NC(=O)c2cc(Nc3ccc(F)cc3)c(Nc3ccc(F)cc3)cc21 | cell-free assay |  |  | 0.5 µM | remaining signal | 107%
CCCS(=O)(=O)Nc1ccc(F)c(C(=O)c2c[nH]c3ncc(-c4ccc(Cl)cc4)cc23)c1F | enzyme activity | inhibitor |  | 1 µM | inhibition | < 10%
O=C(NCc1ncc(C(F)(F)F)cc1Cl)c1ccc2c(c1)C1(CCS(=O)(=O)CC1)[C@H](C1CC1)N2S(=O)(=O)c1ccc(F)cc1 | cell-free assay |  | competition with immobilised ligand | 1 µM | remaining binding | 100%
CC(C)(C)c1nc2c(s1)c1nc(N)ncc1c1ccc(NS(=O)(=O)c3c(F)cccc3F)c(F)c12 | enzyme activity | inhibitor | radiometric | 1 µM | remaining activity | 96%
C[C@H](NC(=O)c1cnc2n1[C@](C)(Cc1ccc(C#N)cc1)C(=O)N2c1cc(Cl)c(F)c(Cl)c1)C(=O)NC1(c2ccccn2)CC1 | cell-free assay |  | competition with immobilised ligand | 1 µM | remaining binding | 100%
Nc1ncnc2occ(-c3ccc(NC(=O)Nc4cc(C(F)(F)F)ccc4F)cc3)c12 | cell-free assay | inhibitor |  | 20 µM | remaining signal | 1.6%
COc1cc(Nc2c(C#N)cnc3cc(OCCCN4CCN(C)CC4)c(OC)cc23)c(Cl)cc1Cl | cell-free assay |  |  | 0.5 µM | remaining signal | 94%
Cc1nc(N2CC[C@@H](O)C2)ncc1-c1cc(C(F)(F)F)cc2[nH]ncc12 | binding |  | competition with immobilised ligand | 1 µM | remaining binding | 96%
O=C1Nc2ccc(Cl)cc2C1=Cc1cc(Cl)c(O)c(Cl)c1 | cell-free assay |  |  | 0.5 µM | remaining signal | 103%
Nc1c(C(=O)NCc2ccc(C(=O)NCCCC3CCCCC3)cc2)cnn1-c1ccccc1 | cell-free assay |  | competition with immobilised ligand | 0.1 µM | remaining binding | 100%
